Source: ChEMBL document CHEMBL1149821, “Antimycobacterial activity of diphenylpyraline derivatives” (Eur J Med Chem, 2008)
Values after ≈ are worked out from the molar mass of the structure shown.

What was measured:
[1] = tested on: Mycobacterium tuberculosis; assay: Antimicrobial activity against Mycobacterium tuberculosis H37Rv at 6.25 ug/ml by alamar blue assay; type: functional
Method in brief: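 M. tuberculosis H37Rv (ATCC 27294) tested in the TAACF screening program by microplate Alamar Blue assay (MABA) at a single concentration of 6.25; read-out was percent growth inhibition.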

[2] = Cytotoxicity against HEK293 cells by MTT assay; type: cell-based; details: human, read-out: LC50 (the source's name)
Method in brief: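 HEK-293 cells seeded at 12 000 cells/well in DMEM with 10% FCS at 37 °C, 5% CO₂. After 48 h, half the medium was renewed. Hydrochloride salts in 17% glycerine/33% DMSO/50% water were added; vehicle served as control. After 72 h, MTT was added for 3 h, then formazan was solubilised with 10% SDS/0.01 M HCl. A544 (reference 640 nm) was read, and LC50 came from a Boltzmann sigmoidal fit.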

[3] = tested on: Mycobacterium tuberculosis; assay: Antimicrobial activity against Mycobacterium tuberculosis H37Rv by alamar blue assay; type: functional
Method in brief: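 M. tuberculosis H37Rv (ATCC 27294) microplate Alamar Blue assay (MABA), run within the TAACF screening program.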

| SMILES | inhibition at 6.25 µg/mL [1] | CC50 [2] | MIC [3] |
| --- | --- | --- | --- |
| CC(C)[C@H]1C[C@@H](OC(c2ccccc2)c2ccccc2)CCN1C (relative stereo) | 68% | 98.1 µg/mL (≈ 303 µM) | – |
| CN1CCC(OC(c2ccccc2)c2ccccc2)CC1.Cl [DIPHENYLPYRALINE HYDROCHLORIDE] | 5% | 108 µg/mL | 64 µg/mL |
| CC(C)[C@H]1C[C@@H](OC(c2ccccc2)c2ccccc2)CCN1c1ccccc1 (relative stereo) | 36% | 69.4 µg/mL (≈ 180 µM) | – |
| CC(C)[C@@H]1C[C@@H](OC(c2ccccc2)c2ccccc2)CCN1C (relative stereo) | 12% | 69.4 µg/mL (≈ 215 µM) | – |
| c1ccc(C(O[C@H]2CCN(c3ccccc3)[C@@H](c3ccccc3)C2)c2ccccc2)cc1 (relative stereo) | 39% | 77.8 µg/mL (≈ 185 µM) | – |
| CN1CCC(OC(c2ccc(Cl)cc2)c2ccc(Cl)cc2)CC1 | 65% | 25.5 µg/mL (≈ 72.7 µM) | – |
| CC(C)[C@H]1C[C@@H](OC(c2ccc(Cl)cc2)c2ccc(Cl)cc2)CCN1CCc1ccccc1 (racemic) | 0% | 76.5 µg/mL (≈ 158 µM) | – |
| CN1CCC(OC(c2ccccc2)c2ccccc2)CC1(C)C (racemic) | 18% | 105 µg/mL (≈ 338 µM) | – |
| CC(C)[C@H]1C[C@@H](OC(c2ccc(Cl)cc2)c2ccc(Cl)cc2)CCN1C (racemic) | 74% | 17.9 µg/mL (≈ 45.7 µM) | – |
| CC(C)[C@@H]1C[C@@H](OC(c2ccccc2)c2ccccc2)CCN1c1ccccc1 (relative stereo) | 7% | 97.1 µg/mL (≈ 252 µM) | – |
| NNC(=O)c1ccncc1 [ISONIAZID] | > 99% | > 576 µg/mL | – |
| CC1(C)C[C@@H](OC(c2ccccc2)c2ccccc2)CCN1c1ccccc1 (racemic) | 3% | 65.1 µg/mL (≈ 175 µM) | – |
| c1ccc(CCN2CCC(OC(c3ccccc3)c3ccccc3)CC2)cc1 | 8% | 14.9 µg/mL (≈ 40.2 µM) | – |
| c1ccc(C(O[C@H]2CCN(c3ccccc3)[C@H](c3ccccc3)C2)c2ccccc2)cc1 (relative stereo) | 75% | 112 µg/mL (≈ 266 µM) | – |
| CC(C)[C@H]1C[C@@H](OC(c2ccccc2)c2ccccc2)CCN1CCc1ccccc1 (racemic) | 0% | 62.8 µg/mL (≈ 152 µM) | – |
| Clc1ccc(C(OC2CCN(CCc3ccccc3)CC2)c2ccc(Cl)cc2)cc1 | 56% | 17.3 µg/mL (≈ 39.2 µM) | – |
